Key:
[1] = Cytotoxicity against human HeLa-APL cells after 48 hrs by SRB assay; type: functional
In short: (§1)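 Cells grown in RPMI 1640 with 10% FBS and penicillin/streptomycin at 37 °C and 5% CO₂, trypsinized, then seeded at 5 × 10³/well. After 18 h drug-free attachment, samples in DMSO/EtOH/PBS (0.5:0.5:99) were added for 48 h continuous exposure. Cells were fixed with cold TCA (1 h, 4 °C) and stained with SRB (10 min). Tris-solubilized stain read at 490 nm. Triplicate wells, mean ± SD; GI₅₀ derived.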

HT-29 = test: Cytotoxicity against human HT29 cells after 48 hrs by SRB assay; type: functional, cell-based; conditions: Homo sapiens, HT-29, 48 h; for CC50: read-out: LC50 (the source's name); in short: as §1
[2] = Cytotoxicity against human IGROV-ET cells after 48 hrs by SRB assay; type: functional; conditions: for CC50: read-out: LC50 (the source's name); in short: as §1
SK-MEL-28 = test: Cytotoxicity against human SK-MEL-28 cells after 48 hrs by SRB assay; type: functional, cell-based; conditions: Homo sapiens, SK-MEL-28, 48 h; for CC50: read-out: LC50 (the source's name); in short: as §1
PANC-1 = test: Cytotoxicity against human PANC1 cells after 48 hrs by SRB assay; type: functional; conditions: PANC-1, 48 h; for CC50: read-out: LC50 (the source's name); in short: as §1
[3] = Cytotoxicity against human IGROV cells after 48 hrs by SRB assay; type: functional; conditions: read-out: LC50 (the source's name); in short: as §1
K562 = test: Cytotoxicity against human K562 cells after 48 hrs by SRB assay; type: functional; conditions: K562, 48 h; for CC50: read-out: LC50 (the source's name); in short: as §1
DU-145 = test: Cytotoxicity against human DU145 cells after 48 hrs by SRB assay; type: functional, cell-based; conditions: Homo sapiens, DU-145, 48 h; for GI50: read-out: GI50; for CC50: read-out: LC50 (the source's name); in short: as §1
HeLa = test: Cytotoxicity against human HeLa cells after 48 hrs by SRB assay; type: functional; conditions: for CC50: read-out: LC50 (the source's name); in short: as §1
LoVo [4] = test: Cytotoxicity against human doxorubicin resistant LoVo cells after 48 hrs by SRB assay; type: functional; conditions: for CC50: read-out: LC50 (the source's name); in short: as §1
LoVo [5] = test: Cytotoxicity against human LoVo cells after 48 hrs by SRB assay; type: functional; conditions: for CC50: read-out: LC50 (the source's name)
A549 = test: Cytotoxicity against human A549 cells after 48 hrs by SRB assay; type: functional, cell-based; conditions: Homo sapiens, A549, 48 h; in short: as §1

| Structure (SMILES) | LC50 (concentration giving 50% net cell kill) [1] [µM] | CC50 (HT-29) [µM] | GI50 ([2]; read-out: GI50) [µM] | CC50 [2] [µM] | CC50 (SK-MEL-28) [µM] | GI50 (PANC-1) [µM] | TGI (PANC-1) [µM] | CC50 (PANC-1) [µM] | CC50 [3] [µM] | CC50 (K562) [µM] | TGI (DU-145) [µM] | CC50 (DU-145) [µM] | GI50 (HeLa) [µM] | TGI (HeLa) [µM] | CC50 (HeLa) [µM] | CC50 (LoVo [4]) [µM] | GI50 (LoVo [5]) [µM] | TGI (LoVo [5]) [µM] | CC50 (LoVo [5]) [µM] | LC50 (A549) [µM] | further results |
| --- | --- | --- | --- | --- | --- | --- | --- | --- | --- | --- | --- | --- | --- | --- | --- | --- | --- | --- | --- | --- | --- |
| C/C=C1\NC(=O)[C@H](Cc2ccccc2)NC(=O)[C@@H](C(C)C)NC(=O)[C@@H]([C@H](C)CC)NC(=O)[C@H](NC(=O)[C@H](NC(=O)[C@H](CCCN)NC(=O)[C@H]2CCCN2C(=O)[C@H](NC(=O)[C@@H](NC(=O)[C@@H](NC(=O)[C@@H](CCC(N)=O)NC(=O)CCCC(C)C)[C@@H](C)O)C(C)C)C(C)C)[C@H](C)CC)[C@H](C)OC(=O)[C@H](C(C)C)NC1=O | 1.8 | 2.87 | 1.33 | 0.653 | 1.23 | 0.168 | 0.222 | 0.361 | 0.743 | 2.79 | 1.39 | 1.32 | 0.452 | 0.649 | 0.915 | 1.67 | 1.46 | 1.8 | 2.22 | 0.664 | GI50 [1]: 2.42 µM; TGI [1]: 3.2 µM; GI50 (HT-29): 2.3 µM; TGI (HT-29): 2.56 µM; GI50 [2]: 0.947 µM; TGI (SK-MEL-28): 1.28 µM; GI50 (SK-MEL-28; read-out: GI50): 1.34 µM; GI50 (DU-145): 1.46 µM; GI50 (LoVo [4]): 0.61 µM; TGI (LoVo [4]): 1.08 µM; GI50 (A549): 0.35 µM; GI50 (A549; read-out: GI50): 0.234 µM |
| C/C=C1\NC(=O)[C@H](Cc2ccccc2)NC(=O)[C@@H](C(C)C)NC(=O)[C@@H]([C@H](C)CC)NC(=O)[C@H](N)[C@H](C)OC(=O)[C@H](C(C)C)NC1=O | 3.58 | 10.3 | 4.4 | 2.28 | 3.87 | 4.35 | 9.72 | 5.52 | 2.71 | 8.32 | 6 | 3.31 | 0.74 | 5.42 | 3.13 | 9.86 | 14.9 | 16.9 | 9.83 | 3.58 | TGI [2]: 5.58 µM; GI50 (DU-145): 5.1 µM |
| C/C=C1\NC(=O)[C@H](Cc2ccccc2)NC(=O)[C@@H](C(C)C)NC(=O)[C@@H]([C@H](C)CC)NC(=O)[C@H](NC(=O)[C@H](NC(=O)[C@H](CCCN)NC(=O)[C@H]2CCCN2C(=O)[C@H](NC(=O)[C@@H](NC(=O)[C@@H](NC(=O)CNC(=O)CCCC(C)C)[C@@H](C)O)C(C)C)C(C)C)[C@H](C)CC)[C@H](C)OC(=O)[C@H](C(C)C)NC1=O | 1.89 | 5.41 | – | 1.2 | 2.04 | 0.499 | 1.25 | 2.11 | 1.43 | 4.39 | – | 1.75 | 0.672 | 1.32 | 1.65 | 5.2 | 8.76 | 8.9 | 5.18 | 1.89 | GI50 (HT-29): 10.9 µM; TGI (HT-29): 9.54 µM; GI50 (K562): 3.85 µM; TGI (K562): 11.4 µM; GI50 (LoVo [4]): 11.1 µM; TGI (LoVo [4]): 9.1 µM |
| C/C=C1\NC(=O)[C@H](Cc2ccccc2)NC(=O)[C@@H](C(C)C)NC(=O)[C@@H]([C@H](C)CC)NC(=O)[C@H](NC(=O)[C@H](NC(=O)[C@H](CCCN)NC(=O)[C@H]2CCCN2C(=O)[C@H](NC(=O)[C@@H](NC(=O)[C@@H](NC(=O)[C@H](NC(=O)CC[C@@H](C)[C@H]2CC[C@H]3[C@@H]4CC[C@@H]5C[C@H](O)CC[C@]5(C)[C@H]4CC[C@]23C)C(C)C)[C@@H](C)O)C(C)C)C(C)C)[C@H](C)CC)[C@H](C)OC(=O)[C@H](C(C)C)NC1=O | 3.58 | 10.3 | 4.4 | 2.28 | 3.87 | 4.35 | 9.72 | 5.52 | 2.71 | 8.32 | 6 | 3.31 | 0.74 | 5.42 | 3.13 | 9.86 | 14.9 | 16.9 | 9.83 | 3.58 | TGI [2]: 5.58 µM; GI50 (DU-145): 5.1 µM |
